The list is not random: actives were taken first. Their share in the collection is about 2.1%.
IMP-1 inh: inhibitors of Pseudomonas aeruginosa IMP-1 metallo-beta-lactamase | purified IMP-1, nitrocefin hydrolysis, epi-absorbance fluorescence | inhibition, % at 5.6 µM | 290,000 compounds, 0.45% hits;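 active means inhibition above the mean plus 3 SD of all compounds in the same screening run, cut at about 4.5% in these data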
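System: purified IMP-1 / Input: IMP-1 dispensed at 0.2 nM / Medium: 50 mM HEPES pH 7.1, 50 µM ZnSO4, 0.05% Brij 35 / Timing: 15 min enzyme–compound preincubation, then 25 min nitrocefin reaction, 25 °C / Technique: plate fluorescence quenching by hydrolysis product, ex 480/em 530 nm / Repeats: singlicate testing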
CRFR2-BP ag: agonists of human CRF-binding protein/CRF-R2 receptor complex. HEK293 CRF-R2/CRF-BP, calcium dye fluorescence (FLIPR); percent of saturating CRF peptide response. AID 588473. 350,000 compounds, 0.46% hits. activation, % at 13.2 µM;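 active means activation of at least 50%, plus an integration ratio under a set limit after plate pattern correction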
TRPN1 ag: activates the zebrafish TRPN1 channel; HEK293 zebrafish TRPN1-YFP, Fluo-8 calcium fluorescence; 100% = response to 87 µM carbachol; activation, % at 3 µM; 220,000 compounds, 0.18% hits;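 active means activation above its plate's cutoff, the mean activation of test wells on that plate plus 3 SD, cut at about 19% in these data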
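System: zebrafish TRPN1-YFP in HEK293 cells / Dosing: 3 µM single point / Timing: dye loading 1 h at 37 °C, then 30 min room temperature / Signal: Fluo-8 calcium fluorescence, excitation 470-495 nm, emission 515-575 nm / Read-out basis: percent activation from peak over basal fluorescence ratio, control-normalized / Control set: high carbachol 87 µM, low DMSO alone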
TRPML3 ag: human mucolipin-3 channel agonism. HEK293 TRPML3-YFP, Fluo-8 calcium fluorescence; 100% = the carbachol control signal. AID 1448. activation, % at 3 µM. 220,000 compounds, 0.29% hits. Q8TDD5;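 active means activation above its plate's cutoff, the mean activation of the plate's test wells plus 3 SD, cut at about 12% in these data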
Target sequence (Q8TDD5 whole entry, looked up): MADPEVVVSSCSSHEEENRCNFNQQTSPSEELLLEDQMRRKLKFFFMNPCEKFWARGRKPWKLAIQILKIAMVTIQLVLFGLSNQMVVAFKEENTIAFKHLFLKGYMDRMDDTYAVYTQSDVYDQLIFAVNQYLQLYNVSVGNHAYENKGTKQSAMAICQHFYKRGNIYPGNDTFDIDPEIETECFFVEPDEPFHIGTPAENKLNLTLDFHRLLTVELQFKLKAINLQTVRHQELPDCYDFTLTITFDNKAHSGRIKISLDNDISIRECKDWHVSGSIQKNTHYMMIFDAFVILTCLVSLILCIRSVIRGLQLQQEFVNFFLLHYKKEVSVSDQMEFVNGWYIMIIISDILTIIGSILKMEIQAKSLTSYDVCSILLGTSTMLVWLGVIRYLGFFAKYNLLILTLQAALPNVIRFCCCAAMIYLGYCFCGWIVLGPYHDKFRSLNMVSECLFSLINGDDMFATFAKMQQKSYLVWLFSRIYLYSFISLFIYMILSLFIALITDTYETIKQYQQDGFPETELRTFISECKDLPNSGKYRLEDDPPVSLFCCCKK
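Test system: TRPML3-YFP stable HEK293 cells. Doses: single point at 3 µM. Incubation: dye loading 1 h 37 °C then 30 min ambient, 125 s read. Signal: Fluo-8 calcium dye fluorescence, ex 470-495, em 515-575 nm. Measure: percent activation from peak-to-basal fluorescence ratio, scaled between DMSO and carbachol.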
VIM-2 inh: inhibitors of Pseudomonas aeruginosa VIM-2 metallo-beta-lactamase; AID 1527; inhibition, % at 5.6 µM; 290,000 compounds, 0.89% hits; purified VIM-2, nitrocefin hydrolysis, epi-absorbance fluorescence;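 active means inhibition above the mean of all tested compounds plus 3 SD, cutoff set per screening run, cut at about 7.5% in these data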;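 further: red hydrolysis product quenches plate fluorescence so inhibitors raise well fluorescence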
CRFBP-R2 block: antagonists of CRF-binding protein/CRF-R2 receptor complex; HEK293 CRF-R2/CRF-BP, CRF-induced calcium fluorescence; inhibition, % at 11.8 µM; 350,000 compounds, 0.59% hits; AID 588475;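 active means inhibition of the ligand-induced calcium signal above about 50% at the single tested concentration, limit read from the data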
Hits are given with their value; n = inactive; x = no result given.

SMILES	IMP-1 inh	CRFR2-BP ag	TRPN1 ag	TRPML3 ag	VIM-2 inh	CRFBP-R2 block
Cc1cc(OCC(=O)N(Cc2cccs2)C2CCS(=O)(=O)C2)ccc1Cl (centres undefined)	n	n	x	x	n	n
O=C(Nc1cccc2ccccc12)c1ccccc1NS(=O)(=O)c1cccc2cccnc12	n	n	n	n	n	n
COc1cc(CC(=O)Nc2ncc(C)s2)cc(OC)c1OC	n	n	n	n	n	n
Cc1c(NC(=O)COC(=O)c2cc3c4ccccc4n(C)c3s2)c(=O)n(-c2ccccc2)n1C	4.8	n	n	n	n	n
Cc1ccc(C(=O)NC(=S)NNC(=O)c2ccccc2O)cc1	n	90	x	x	n	n
COc1cc2c(cc1OC)C(c1cc(C)ccc1C)CC(=O)N2 (centres undefined)	n	n	x	x	n	n
Cn1c(C(=O)NCCN2CCOCC2)cc2c(=O)n3ccccc3nc21	n	n	x	x	8.3	n
COc1ccc(CNC(=O)CN2CCN(c3ccc(F)cc3)CC2)cc1	n	n	x	x	n	58
CC(C)(C)C(=O)NC(=S)Nc1ccc(Cc2ccncc2)cc1	7.7	n	x	x	n	n
O=c1c2ccc(Cl)cc2nc(-c2ccc([N+](=O)[O-])cc2)n1O	n	59	n	n	n	n
COc1cc(NC(=O)Cn2c([N+](=O)[O-])cnc2C)c(OC)cc1Cl	n	n	x	x	n	n
CCNc1nc(NCC)nc(OCCOC(C)=O)n1	4.9	n	n	n	n	n
C#CCOCCOCCOCCNc1nc(N2CCN(C(=O)Cn3cc(CC(C)O)nn3)CC2)nc(N2CCN(C(=O)[C@H](CCCCN)n3cc(CCCC)nn3)CC2)n1 (some centres undefined)	x	n	x	x	x	n
CCOc1ccc(NC(=S)N2CCC(C(O)(c3ccccc3)c3ccccc3)CC2)cc1	n	n	n	n	n	56
CC(=O)OCCNc1cc(N2CCN(C)CC2)c2noc3c2c1C(=O)c1ccccc1-3	n	n	n	n	8.2	n
Cc1ccc2nc(C(Cl)(Cl)Cl)nc(N/N=C/c3ccc([N+](=O)[O-])cc3)c2c1	x	n	x	x	x	n
CCCc1nnc(NC(=O)Cn2c(=O)oc3ccccc32)s1	n	n	n	n	n	n
Cc1ccc2nc(C(Cl)(Cl)Cl)nc(N/N=C/c3ccncc3)c2c1	n	n	n	n	11	n
CCN(CC)CCCNc1nc2cc(OC)c(OC)cc2c2nc(-c3ccccc3)nn12	n	n	n	n	n	n
COc1ccc(C(=O)C[n+]2cccc3cc(C)ccc32)cc1	5.9	n	x	x	n	n
N#C/C(=C(/O)CO/N=C/c1ccccc1Cl)c1nc2ccccc2[nH]1	n	n	n	n	n	n
Nc1c(C(=O)N2CCOCC2)sc2nc3c(cc12)CCC3	n	n	n	n	n	50
CC(NC(=O)CCN1C(=O)c2ccccc2C1=O)c1ccccc1 (centres undefined)	n	n	x	x	n	n
Cc1ccc(C(=O)NCc2cccnc2)o1	n	n	x	x	n	84
CCOc1ccc(C(=O)Nc2ccc(N3CCN(C)CC3)cc2)cc1	n	n	x	x	10.7	n
SMILES	IMP-1 inh	CRFR2-BP ag	TRPN1 ag	TRPML3 ag	VIM-2 inh	CRFBP-R2 block
COc1ccc(C2CCCN2C(=S)Nc2ccc(C)c(C)c2)cc1OC (centres undefined)	n	n	n	n	n	n
C[C@@H]1CN([C@H](C)CO)C(=O)c2cc(C#CC(C)(C)O)cnc2O[C@@H]1CN(C)C(=O)C1CC1	x	n	x	x	x	n
CCC1(C)Cc2c(sc3nc(SC)[nH]c(=S)c23)CO1 (centres undefined)	n	n	x	x	8.1	n
Oc1[nH]c2ccccc2c1N=Nc1ccccc1Cl	x	123.6	x	x	x	n
OC1CN=C2CCCc3c2n(c2ccc(Cl)cc32)C1 (centres undefined)	n	n	n	n	n	n
COc1ccc(S(=O)(=O)Nc2nc3ccccc3nc2NCC2CCCO2)cc1 (centres undefined)	n	n	n	n	n	113.1
NC(=S)N/N=C\c1ccccc1OCc1ccccc1	n	n	n	n	n	n
COC(=O)c1sc(NC(=S)NC(=O)c2cccc(Br)c2)nc1C	n	59.8	x	x	n	n
CCCc1nnc(N2C(=O)c3cccc4cccc(c34)C2=O)s1	n	n	n	n	8.7	n
N#CCC(=O)Nc1ccc(C(=O)OCC(=O)NNC(=O)c2cccs2)cc1	x	n	x	x	x	55
O=[N+]([O-])c1ccc(N/N=C/C=C/c2ccco2)cc1	x	94.8	x	x	x	n
O=C(c1cc2ccccc2oc1=O)N(Cc1ccc2c(c1)OCO2)Cc1ccco1	6.5	n	n	n	n	n
CN(Cc1nc(-c2cccs2)no1)CC(O)c1ccccc1 (centres undefined)	n	n	n	n	n	n
N#CC1=C(N)Oc2cc(N)ccc2C1c1ccccc1F (centres undefined)	n	n	x	x	n	n
Cc1cc(N2CCN(C)CC2)nc2ccc(NC(=O)CCC(=O)NCCCOC(C)C)cc12	n	n	x	x	n	51
N#Cc1ccccc1OCCN1C(=O)c2ccccc2C1=O	n	n	n	n	n	n
CCOc1ccc(-n2c(SCC(=O)N3CCC(C(=O)O)CC3)nc3ccccc3c2=O)cc1	n	n	x	x	n	n
O=C(NCCN1CCN(c2ccccc2)CC1)c1cccn2c(=O)c3cc(Cl)ccc3nc12	n	n	n	n	8.2	n
COc1ccccc1N/C(N)=N/c1nc(C)cc(C)n1	n	n	n	n	n	n
Cc1ccc(C(=O)OCC(=O)N2C(C)CCCC2C)cc1S(=O)(=O)N1CCOCC1 (centres undefined)	x	n	x	x	x	n
CCC1CCCCN1C(=O)COC(=O)COc1ccc(Br)cc1 (centres undefined)	x	93	x	x	x	n
COc1ccc(C2CC(c3ccc(Cl)cc3)n3nc(N)nc3N2)cc1 (centres undefined)	5.0	n	n	n	n	n
COCCNC(=O)c1cc(C(=O)CC(C)C)c[nH]1	n	n	n	n	n	n
